Results: ChEMBL document CHEMBL1123876, “Effect of reductive alkylation of lysine in positions 6 and/or 8 on the histamine-releasing activity of luteinizing hormone-releasing hormone antagonists” (1987)
Values after ≈ are worked out from the molar mass of the structure shown. *1 amine or outer side, *2 acyl side, *3 side chain or, on linkers, in order; H or OH if unused. Where a SMILES comes first, the peptide text is derived from it. [ ]: non-standard residue; d: D form. X1 = O=C([C@@H](CCCCNC1CCCC1)N[*:1])[*:2]; X2 = O=C([C@H](CCCCNC1CCCC1)N[*:1])[*:2]; d2Nal = N[C@H](Cc1ccc2ccccc2c1)C(=O)O

How the values were obtained:
Format in all cases: functional
Rattus norvegicus [1] = species: Rattus norvegicus; experiment: Antiovulatory activity in rat was expressed as percentage of (9) rats blocked at 3 ug/mL
Method in brief: (§1)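 Standard antiovulatory assay in Sprague-Dawley rats; analogue given in a 40% propane-1,2-diol/0.9% saline vehicle.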

Rattus norvegicus [2] = species: Rattus norvegicus; experiment: In vitro histamine releasing activity in rat peritoneal cells; conditions: read-out: ED50 (the source's name)
Method in brief: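 Peritoneal cells from male Sprague-Dawley rats exposed in vitro to each analogue in a standard histamine-release assay. ED50 for histamine release is reported in μg/mL as mean ± standard error.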

Rattus norvegicus [3] = species: Rattus norvegicus; experiment: Antiovulatory activity in rat was expressed as percentage of (8) rats blocked at 3 ug/mL; method in brief: as §1
Rattus norvegicus [4] = species: Rattus norvegicus; experiment: Antiovulatory activity in rat was expressed as percentage of (10) rats blocked at 3 ug/mL; parameters: unit: %; method in brief: as §1
Rattus norvegicus [5] = species: Rattus norvegicus; experiment: Antiovulatory activity in rat was expressed as percentage of (9) rats blocked at 6 ug/mL; method in brief: as §1
Rattus norvegicus [6] = species: Rattus norvegicus; experiment: Antiovulatory activity in rat was expressed as percentage of rats blocked at 1 ug/mL (number of rats); method in brief: as §1

EC50 (Rattus norvegicus [2]) | SMILES | Antiovulatory activity (Rattus norvegicus [1]) | Antiovulatory activity (Rattus norvegicus [3]) | Antiovulatory activity (Rattus norvegicus [4]) | Antiovulatory activity (Rattus norvegicus [5]) | Antiovulatory activity (Rattus norvegicus [6])
4.6 µg/mL (≈ 3.07 µM) | CCCC(CCC)NCCCC[C@H](NC(=O)[C@H](Cc1ccccc1)NC(=O)[C@@H](CCCN=C(N)N)NC(=O)[C@H](Cc1ccc(O)cc1)NC(=O)[C@H](CO)NC(=O)[C@@H](Cc1ccccc1)NC(=O)[C@@H](Cc1ccccc1)NC(=O)[C@@H](Cc1ccc2ccccc2c1)NC(C)=O)C(=O)N1CCC[C@H]1C(=O)N[C@H](C)C(=O)O | – | 0 | – | – | –
33 µg/mL (≈ 21.9 µM) | CC(=O)N[C@H](Cc1ccc2ccccc2c1)C(=O)N[C@H](Cc1ccccc1)C(=O)N[C@H](Cc1ccccc1)C(=O)N[C@@H](CO)C(=O)N[C@@H](Cc1ccc(O)cc1)C(=O)N[C@H](CCCN=C(N)N)C(=O)N[C@@H](Cc1ccccc1)C(=O)N[C@@H](CCCCNCc1ccc(C)cc1)C(=O)N1CCC[C@H]1C(=O)N[C@H](C)C(=O)O | – | – | 10 | – | –
4.68 µg/mL (≈ 3.18 µM) | CC(=O)N[C@H](Cc1ccc2ccccc2c1)C(=O)N[C@H](Cc1ccccc1)C(=O)N[C@H](Cc1ccccc1)C(=O)N[C@@H](CO)C(=O)N[C@@H](Cc1ccc(O)cc1)C(=O)N[C@H](CCCN=C(N)N)C(=O)N[C@@H](Cc1ccccc1)C(=O)N[C@@H](CCCCNCC(C)(C)C)C(=O)N1CCC[C@H]1C(=O)N[C@H](C)C(=O)O | 89 | – | – | – | 50
4.73 µg/mL (≈ 3.08 µM) | CC(=O)N[C@H](Cc1ccc2ccccc2c1)C(=O)N[C@H](Cc1ccccc1)C(=O)N[C@H](Cc1ccccc1)C(=O)N[C@@H](CO)C(=O)N[C@@H](Cc1ccc(O)cc1)C(=O)N[C@H](CCCN=C(N)N)C(=O)N[C@@H](Cc1ccccc1)C(=O)N[C@@H](CCCCNCc1c(C)cc(C)cc1C)C(=O)N1CCC[C@H]1C(=O)N[C@H](C)C(=O)O | – | – | 10 | – | –

Further lines, the molecule ahead of its results:

SMILES | EC50 (Rattus norvegicus [2]) | Antiovulatory activity (Rattus norvegicus [1]) | Antiovulatory activity (Rattus norvegicus [3]) | Antiovulatory activity (Rattus norvegicus [4]) | Antiovulatory activity (Rattus norvegicus [5]) | Antiovulatory activity (Rattus norvegicus [6])
CC(=O)N[C@H](Cc1ccc2ccccc2c1)C(=O)N[C@H](Cc1ccccc1)C(=O)N[C@H](Cc1ccccc1)C(=O)N[C@@H](CO)C(=O)N[C@@H](Cc1ccc(O)cc1)C(=O)N[C@H](CCCCNC(C)C)C(=O)N[C@@H](Cc1ccccc1)C(=O)N[C@@H](CCCCNC(C)C)C(=O)N1CCC[C@H]1C(=O)N[C@H](C)C(N)=O | 6.48 µg/mL (≈ 4.45 µM) | 89 | – | – | – | –
CC(=O)N[C@H](Cc1ccc2ccccc2c1)C(=O)N[C@H](Cc1ccccc1)C(=O)N[C@H](Cc1ccccc1)C(=O)N[C@@H](CO)C(=O)N[C@@H](Cc1ccc(O)cc1)C(=O)N[C@H](CCCCNC1CCCCC1)C(=O)N[C@@H](Cc1ccccc1)C(=O)N[C@@H](CCCCNC1CCCCC1)C(=O)N1CCC[C@H]1C(=O)N[C@H](C)C(N)=O | 5.86 µg/mL (≈ 3.81 µM) | – | – | 38 | – | –
CCCC(CCC)NCCCC[C@H](NC(=O)[C@H](Cc1ccccc1)NC(=O)[C@@H](CCCCNC(CCC)CCC)NC(=O)[C@H](Cc1ccc(O)cc1)NC(=O)[C@H](CO)NC(=O)[C@@H](Cc1ccccc1)NC(=O)[C@@H](Cc1ccccc1)NC(=O)[C@@H](Cc1ccc2ccccc2c1)NC(C)=O)C(=O)N1CCC[C@H]1C(=O)N[C@H](C)C(N)=O | 21.9 µg/mL (≈ 14 µM) | – | – | 0 | 56 | –
CCCCC(CCCC)NCCCC[C@H](NC(=O)[C@H](Cc1ccccc1)NC(=O)[C@@H](CCCCNC(CCCC)CCCC)NC(=O)[C@H](Cc1ccc(O)cc1)NC(=O)[C@H](CO)NC(=O)[C@@H](Cc1ccccc1)NC(=O)[C@@H](Cc1ccccc1)NC(=O)[C@@H](Cc1ccc2ccccc2c1)NC(C)=O)C(=O)N1CCC[C@H]1C(=O)N[C@H](C)C(N)=O | > 300 µg/mL | – | – | – | 0 | –
CC(=O)N[C@H](Cc1ccc2ccccc2c1)C(=O)N[C@H](Cc1ccccc1)C(=O)N[C@H](Cc1ccccc1)C(=O)N[C@@H](CO)C(=O)N[C@@H](Cc1ccc(O)cc1)C(=O)N[C@H](CCCCNC1CCCC1)C(=O)N[C@@H](Cc1ccccc1)C(=O)N[C@@H](CCCCNC1CCCC1)C(=O)N1CCC[C@H]1C(=O)N[C@H](C)C(N)=O (Ac-[d2Nal][dF][dF]SY[X1]F[X2]P[dA]-NH2) | 6.1 µg/mL (≈ 4.04 µM) | – | – | 70 | – | –
